The nature of assay [1]: thallium flux activation in parental CHO cells, counter-screen for KCNQ1 potentiator project (AID 493006;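 active = duplicate-averaged activation above buffer control mean plus 5 SD of those controls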). The conditions noted are these: parental CHO-K1 cells, FluxOR thallium flux, at 10 µM; stronger effect = higher value. In short, it runs like this: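 Test system: parental CHO-K1 cells, FluxOR dye-loaded / Probe or stimulus: potassium plus thallium depolarizing stimulus, 5x stock 12.5 mM K2SO4, Tl2SO4 / Timing: overnight 37 °C plating, 90 min dye, 20 min dark compound / Measured by: kinetic thallium-flux fluorescence / Read-out: max-minus-min fluorescence over baseline, percent of buffer-to-R-L3 span / Benchmarks: buffer and R-L3 controls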
On the technique in general: Counterscreens check selectivity or assay interference.

Assay [2] has as its target Potassium voltage-gated channel subfamily KQT member 1 (Homo sapiens) (UniProt P51787). As to the kind of experiment: KCNQ1 potassium channel potentiators, confirmation, FluxOR thallium flux, CHO cells, duplicates (AID 493007;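 active = potentiation averaged over duplicate wells exceeding buffer-only control mean by more than 3 SD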;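 as to outcome: cells depolarized by a potassium plus thallium sulfate stimulus after compound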;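 as to potentiation: 0% = buffer-only wells and 100% = R-L3 activator control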). Particulars: KCNQ1 cell line, FluxOR thallium flux fluorescence, at 10 µM; stronger effect = higher value, % of reference activator effect, buffer zero. The procedure, abridged:
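Assay system: CHO cells carrying KCNQ1 | Controls: Buffer and R-L3 controls | Schedule: FluxOR dye loading 90 min, compound exposure 20 min, room temperature | Read-out: Baseline-normalized fluorescence change, percent of buffer-to-R-L3 range | Replicates: Each compound tested in duplicate | Technique: Kinetic thallium influx fluorescence with FluxOR dye, 10 s baseline, 110 s post-stimulus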

Assay [3] concerns the target Potassium voltage-gated channel subfamily KQT member 2 (Rattus norvegicus) (UniProt O88943). As to the kind of experiment: rat KCNQ2 channel potentiation, selectivity assay for KCNQ1 potentiator project, KCNQ2-CHO-K1 cells (AID 493009).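 Also: assay conditions were tuned for KCNQ1 rather than KCNQ2 modulators; signal is max minus min fluorescence divided by baseline after thallium stimulus.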 The conditions noted are these: FluxOR thallium flux fluorescence, at 10 µM; stronger effect = higher value, scaled: buffer 0, activator control 100.

Assay [4] deals with Potassium voltage-gated channel subfamily KQT member 1 (Homo sapiens) (UniProt P51787). As to the kind of experiment: KCNQ1 channel current potentiators, confirmation, orthogonal assay for KCNQ1 potentiator project, IonWorks patch clamp, KCNQ1-CHO cells (AID 493184;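 active = current rise at least 3 SD above the untreated control mean in each of two repeat wells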;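 as to current potentiation: percent change of the same well's current before compound addition so 0% = no change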). Particulars: automated patch clamp current, at 10 µM; stronger effect = higher value. The procedure, abridged:
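Material: KCNQ1-expressing CHO cells; doses: 10 µM final, single point; probe or stimulus: voltage step from -90 mV holding to +40 mV, 2,000 ms; signal: automated voltage clamp, amphotericin B perforated patch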

The target in assay [5] is Potassium voltage-gated channel subfamily E member 1 (Homo sapiens) + Potassium voltage-gated channel subfamily KQT member 1 (Homo sapiens) (UniProt P15382+P51787). As to the kind of experiment: KCNQ1/KCNE1 complex potentiators, confirmation, selectivity assay for KCNQ1 potentiator project, thallium flux, CHO-K1 KCNQ1/E1 cells (AID 493186;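 active = mean duplicate activation above the buffer control mean plus 5 SD of those controls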). Particulars: FluxOR thallium flux, at 10 µM; stronger effect = higher value. The procedure, abridged: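 Test system: CHO-K1 cells with KCNQ1/E1. Times: 90-min dye loading then 20-min compound exposure, both at room temperature. Measured by: kinetic FluxOR thallium-flux fluorescence, 10 s baseline plus 110 s after stimulus. Repeats: duplicate wells per compound.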

Active and inactive are the calls of the source.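 The calls were made as follows, unless noted: active = mean duplicate potentiation above the buffer control mean plus 5 SD of buffer wells; inactive = the rest.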

Sequence of Potassium voltage-gated channel subfamily KQT member 2 (Rattus norvegicus) (O88943 whole entry, looked up): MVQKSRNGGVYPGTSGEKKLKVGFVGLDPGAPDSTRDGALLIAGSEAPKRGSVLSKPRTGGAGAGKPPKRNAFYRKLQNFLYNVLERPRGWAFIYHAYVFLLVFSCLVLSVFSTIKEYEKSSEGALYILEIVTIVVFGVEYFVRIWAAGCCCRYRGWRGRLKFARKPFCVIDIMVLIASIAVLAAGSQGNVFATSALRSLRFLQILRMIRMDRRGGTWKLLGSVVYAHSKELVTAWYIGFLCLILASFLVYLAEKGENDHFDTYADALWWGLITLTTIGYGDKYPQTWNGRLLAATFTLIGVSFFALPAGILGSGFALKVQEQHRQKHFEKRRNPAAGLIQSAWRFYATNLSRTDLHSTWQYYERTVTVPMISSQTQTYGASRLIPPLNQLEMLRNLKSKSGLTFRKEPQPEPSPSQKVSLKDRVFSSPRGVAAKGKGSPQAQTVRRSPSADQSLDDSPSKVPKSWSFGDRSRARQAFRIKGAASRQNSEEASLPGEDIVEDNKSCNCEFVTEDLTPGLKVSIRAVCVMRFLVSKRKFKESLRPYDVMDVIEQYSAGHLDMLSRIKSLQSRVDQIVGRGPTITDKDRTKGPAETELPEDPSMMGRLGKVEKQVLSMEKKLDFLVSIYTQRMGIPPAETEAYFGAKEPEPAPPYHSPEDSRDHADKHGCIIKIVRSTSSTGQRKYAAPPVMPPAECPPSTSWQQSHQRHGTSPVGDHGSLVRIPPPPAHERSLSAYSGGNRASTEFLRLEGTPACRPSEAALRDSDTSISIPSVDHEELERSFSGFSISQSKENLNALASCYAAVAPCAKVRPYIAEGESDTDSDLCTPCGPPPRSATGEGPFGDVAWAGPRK
Sequence of Potassium voltage-gated channel subfamily E member 1 (Homo sapiens) + Potassium voltage-gated channel subfamily KQT member 1 (Homo sapiens) (P51787 whole entry, looked up): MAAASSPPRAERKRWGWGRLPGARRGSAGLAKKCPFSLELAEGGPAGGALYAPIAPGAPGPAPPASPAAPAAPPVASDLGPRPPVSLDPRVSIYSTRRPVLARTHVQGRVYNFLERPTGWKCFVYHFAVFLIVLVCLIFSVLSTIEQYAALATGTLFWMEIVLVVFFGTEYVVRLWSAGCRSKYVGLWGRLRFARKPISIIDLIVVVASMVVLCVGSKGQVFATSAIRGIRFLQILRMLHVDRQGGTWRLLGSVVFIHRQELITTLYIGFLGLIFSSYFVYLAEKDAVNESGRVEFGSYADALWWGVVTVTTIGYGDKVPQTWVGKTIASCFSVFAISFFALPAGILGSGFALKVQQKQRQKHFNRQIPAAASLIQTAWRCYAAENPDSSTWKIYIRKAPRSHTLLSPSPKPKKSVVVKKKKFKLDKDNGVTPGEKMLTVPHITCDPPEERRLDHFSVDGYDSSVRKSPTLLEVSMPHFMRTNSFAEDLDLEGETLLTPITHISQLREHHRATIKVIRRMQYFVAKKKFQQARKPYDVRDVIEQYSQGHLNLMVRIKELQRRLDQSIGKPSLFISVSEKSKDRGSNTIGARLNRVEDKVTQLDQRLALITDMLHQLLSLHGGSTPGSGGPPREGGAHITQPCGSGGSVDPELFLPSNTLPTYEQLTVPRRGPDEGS
Sequence of Potassium voltage-gated channel subfamily KQT member 1 (Homo sapiens) (P51787 whole entry, looked up): as above

Take `CCOC(=O)C1CCCN(C(=O)Cn2sc3nc(C)cc(C)c3c2=O)C1` (stereo not given): the result in assay [1], in assay [2], in assay [3], in assay [4] and in assay [5] was inactive.

Take `Cc1ccc(C(=O)NC(=S)NNC(=O)COc2ccc([N+](=O)[O-])cc2)cc1`: the result in assay [1], in assay [3], in assay [4] and in assay [5] was inactive. In addition, in assay [2], the potentiation was 19.5% (active).

Take `COc1ccc(CNC(=O)CSc2nc3ccc(OC)cc3[nH]2)cc1`: the outcome in assay [1], in assay [2], in assay [3], in assay [4] and in assay [5] was inactive.

Turning to `Cc1cc(C)cc(-n2c(C)cc(/C=C3\C(=N)N4N=C(CC(C)C)SC4=NC3=O)c2C)c1`, the result in assay [1], in assay [3], in assay [4] and in assay [5] was inactive. In assay [2], the potentiation is 21.5% (active).

Consider `N=c1sccn1CC(=O)Nc1ccc(S(=O)(=O)N2CCOCC2)cc1`, for which the result in assay [1], in assay [2], in assay [3], in assay [4] and in assay [5] was inactive.

As for `O=C(NC(=S)Nc1ccc2c(c1)OCCO2)c1cccc2ccccc12`, the result in assay [1], in assay [2], in assay [3], in assay [4] and in assay [5] was inactive.

As to `Cc1cc(/C=N/n2cnnc2)c(C)n1-c1cc(Cl)ccc1Cl`, the outcome in assay [1], in assay [2], in assay [3] and in assay [5] was inactive. Also, the current potentiation in assay [4] was 18.5% (active).

On to `COc1cc(C(=O)CCN2CCC(c3ccccc3)C2)cc(OC)c1OC` (stereo not given), for which the outcome in assay [1], in assay [2], in assay [3], in assay [4] and in assay [5] was inactive.

Consider `CCn1c(CCNC(=O)c2ccc(Cl)cc2Cl)n[nH]c1=S`, for which the outcome in assay [1], in assay [2], in assay [3], in assay [4] and in assay [5] was inactive.

Turning to `O=C(NCc1ccccc1)C(=O)Nc1nc(C23CC4CC(CC(C4)C2)C3)cs1`, the result in assay [1], in assay [2], in assay [3], in assay [4] and in assay [5] was inactive.

In the case of `CCOC(=O)N1CCN(C(=S)NC(=O)c2ccc(Br)cc2)CC1`, the outcome in assay [1], in assay [2], in assay [3], in assay [4] and in assay [5] was inactive.

Take `CCN(CC(=O)Nc1c(F)cccc1F)C(=O)C1CCN(C(=O)c2ccc(Cl)cc2)CC1`: the outcome in assay [1], in assay [2], in assay [3], in assay [4] and in assay [5] was inactive.

`Cc1onc(-c2ccccc2)c1C(=O)NC(=S)Nc1sc2c(c1C#N)CCCC2`: the result in assay [1], in assay [3], in assay [4] and in assay [5] was inactive. For the same compound, the potentiation in assay [2] is 31.5% (active).

As for `O=c1cc(-c2ccccc2)nc2cc(-c3ccco3)[nH]n12`, the result in assay [1], in assay [2], in assay [3], in assay [4] and in assay [5] was inactive.

Regarding `O=C(NC1(O)C(=O)c2ccccc2C1=O)c1ccc(C(F)(F)F)cc1`, the outcome in assay [1], in assay [2], in assay [4] and in assay [5] was inactive. For the same compound, the potentiation in assay [3] is 148% (active).

Turning to `O=c1c2cc(Cl)ccc2[nH]c(=S)n1Cc1cccs1`, the result in assay [1], in assay [2], in assay [4] and in assay [5] was inactive. Also, the potentiation in assay [3] was 142% (active).

With `O=C(NC(=S)Nc1nc2c(s1)CCCC2)c1ccccc1`, the outcome in assay [1], in assay [3], in assay [4] and in assay [5] was inactive. Further, the potentiation in assay [2] is 26% (active).

Turning to `CC1CN(C(=S)NC(=O)c2ccco2)CC(C)O1` (stereo not given), the result in assay [1], in assay [2], in assay [3], in assay [4] and in assay [5] was inactive.

Consider `S=C(Nc1ccccc1)Nc1nc2ccccc2n1CCOc1ccc(Cl)cc1`, for which the outcome in assay [1], in assay [2], in assay [3], in assay [4] and in assay [5] was inactive.

`Cc1ccc(Nc2ccc([N+](=O)[O-])cn2)cc1Cl`: the result in assay [1], in assay [2], in assay [4] and in assay [5] was inactive. In addition, the potentiation in assay [3] was 144% (active).

Regarding `O=C(O)CCn1c(-c2ccccc2)cc2ccccc21`, the result in assay [1], in assay [2], in assay [3], in assay [4] and in assay [5] was inactive.

Consider `O=c1oc2ccccc2c(Cl)c1CN1CCCCC1`, for which the result in assay [1], in assay [2], in assay [3], in assay [4] and in assay [5] was inactive.

Take `Cc1ccc(C(=O)CSc2nnc3c4ccccc4nc(C(C)(C)C)n23)cc1`: the outcome in assay [1], in assay [2], in assay [3], in assay [4] and in assay [5] was inactive.

Turning to `Cc1cc(-c2cccs2)c(C#N)c(=S)[nH]1`, the result in assay [1], in assay [2], in assay [3], in assay [4] and in assay [5] was inactive.

Turning to `CC1CC(=S)Nc2ccccc2N1C(=O)Nc1ccccc1` (stereo not given), the outcome in assay [1], in assay [2], in assay [3], in assay [4] and in assay [5] was inactive.

In the case of `CCc1cc(C(=O)N2CCN(c3ccccn3)CC2)sc1C`, the result in assay [1], in assay [2], in assay [3], in assay [4] and in assay [5] was inactive.

`CCCn1c(=O)c(C(=O)NNC(=O)c2ccc(Cl)cc2Cl)c(O)c2ccccc21`: the result in assay [1], in assay [4] and in assay [5] was inactive. Also, the figures for the potentiation in assay [2] and in assay [3] were 30% (active) and 154% (active), respectively.

As to `COc1ccc(OC)c(NC(=S)N2CCC(C(O)(c3ccccc3)c3ccccc3)CC2)c1`, the result in assay [1], in assay [4] and in assay [5] was inactive. In addition, the values for the potentiation in assay [2] and in assay [3] were 43% (active) and 174% (active), respectively.

For the compound `Cc1ccc(C)c(-n2c3nc(=O)n(C)c(=O)c-3cc3ccccc32)c1`, the outcome in assay [1], in assay [2], in assay [3], in assay [4] and in assay [5] was inactive.

Take `Cc1cc(NC(=O)CSCC(=O)OC(C)C(=O)N(C)Cc2ccccc2)no1` (stereo not given): the result in assay [1], in assay [3], in assay [4] and in assay [5] was inactive. Besides, the potentiation in assay [2] is 28% (active).
